Screening data as filed in PubChem BioAssay.
PLC-beta3 inh: human PLC-beta3 inhibitors, primary screen, biochemical, fluorescence | Purified PLC-beta3, fluorogenic substrate | actives 0.18% (n = 370,000) | 1-phosphatidylinositol 4,5-bisphosphate phosphodiesterase beta-3 (Homo sapiens), Q01970 | AID 720704, 2013 | inhibition, % at 12.2 µM; in the data active = inhibition above about 11%
UCH37 DUB inh: inhibitors of human UCH37 deubiquitinase, primary screen, biochemical, Ub-AMC cleavage, fluorescence | purified proteasome/UCH37 | inhibition, % (test concentration not listed) | actives 0.33% (n = 330,000) | AID 588478, 2011;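 active = mean inhibition over replicate wells above about 20%, limit read from the data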
Target sequence (Q9Y5K5 whole entry, looked up): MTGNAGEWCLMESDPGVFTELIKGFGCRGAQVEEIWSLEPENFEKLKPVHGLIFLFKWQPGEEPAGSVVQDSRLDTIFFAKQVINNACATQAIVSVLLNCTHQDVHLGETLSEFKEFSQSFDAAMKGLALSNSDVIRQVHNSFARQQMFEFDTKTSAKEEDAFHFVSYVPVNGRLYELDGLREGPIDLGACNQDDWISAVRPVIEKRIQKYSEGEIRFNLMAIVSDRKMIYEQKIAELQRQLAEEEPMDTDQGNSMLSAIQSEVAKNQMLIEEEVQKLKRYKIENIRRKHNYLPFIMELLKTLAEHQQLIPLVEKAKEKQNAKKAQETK
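Material: Human UCH37 enzyme supplied as purified proteasome complex | Schedule: 30 min compound-proteasome preincubation then 25 min substrate reaction, room temperature | Detection: AMC fluorescence from Ub-AMC cleavage, excitation 355 nm, emission 460 nm | Benchmarks: Wells without proteasome as full block, compound-free enzyme plus substrate as uninhibited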
Rpn11 inh: Rpn11 (PSMD14) deubiquitinase inhibitors, primary screen, biochemical, fluorescence polarization, uHTS; AID 588493, 2011; inhibition, % at 20 µM; human 26S proteasome, Ub4-pepOG fluorescence polarization; 20S core pre-blocked with epoxomicin; actives 0.59% (n = 360,000); 26S proteasome non-ATPase regulatory subunit 14 (Homo sapiens), O00487;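 active = inhibition at 20 µM, scaled to each plate's controls, above about 33%, limit read from the data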
Target sequence (O00487 whole entry, looked up): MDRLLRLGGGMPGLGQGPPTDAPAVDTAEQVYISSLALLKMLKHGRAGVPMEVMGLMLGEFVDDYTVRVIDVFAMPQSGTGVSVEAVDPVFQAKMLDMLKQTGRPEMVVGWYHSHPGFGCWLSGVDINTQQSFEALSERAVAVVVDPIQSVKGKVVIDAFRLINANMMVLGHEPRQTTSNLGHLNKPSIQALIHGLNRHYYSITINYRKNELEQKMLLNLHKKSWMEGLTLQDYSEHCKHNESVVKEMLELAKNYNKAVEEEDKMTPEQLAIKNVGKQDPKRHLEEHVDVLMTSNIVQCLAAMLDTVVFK
PLC-gamma1 inh: PLC-gamma1 enzyme inhibitors, primary screen, biochemical, fluorescence, purified enzyme. actives 0.84% (n = 370,000). inhibition, % at 12.2 µM. fluorogenic substrate; in the data active = inhibition above about 9.5%
Rpn11 inh conf: Rpn11 (PSMD14) deubiquitinase inhibitors, confirmation, biochemical, fluorescence polarization, single concentration. shares compounds with Rpn11 inh. purified human 26S proteasome, Ub4-pepOG fluorescence polarization; proteasome pretreated with epoxomicin. inhibition, % at 20 µM. actives 29% (n = 1,900)
MMP-2 counter: MMP-2 enzyme inhibition, confirmation, counter-screen for RPN11 inhibitor project, biochemical, fluorescence, single concentration | actives 4% (n = 1,900) | recombinant MMP-2, FRET peptide cleavage fluorescence | shares compounds with Rpn11 inh | inhibition, % at 20 µM;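 also: human MMP-2 activated beforehand with APMA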
Thrombin inh: bovine thrombin protease inhibition, confirmation, counter-screen for Rpn11 inhibitor project, biochemical, fluorescence polarization, single concentration; shares compounds with Rpn11 inh; bovine thrombin cleavage of Ub4-pepOG; inhibition, % at 20 µM; actives 13% (n = 1,900); AID 602333, 2012;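 active = mean inhibition at least 40% at 20 µM, or signal 3 deviations below plate average, so some actives read negative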
Hits are given with their value; n = inactive; x = no result shown; + = active, no number. This is a sample that favours compounds with a hit; in the whole collection about 1.7% have one here. Rule as the data show it, unless noted: active = inhibition above about 40%; inactive = the rest.

SMILES	PLC-beta3 inh	UCH37 DUB inh	Rpn11 inh	PLC-gamma1 inh	Rpn11 inh conf	MMP-2 counter	Thrombin inh
Cc1c(C(=O)N/N=C/c2ccc(O)c(Br)c2)sc(N)c1C#N	n	x	58	n	54	n	41
CC(Oc1ccc2oc(-c3ccccc3)c(C(=O)O)c2c1)C(=O)O (stereo not drawn)	n	n	n	n	x	x	x
CCN(CC)c1ccc(/C=N/NC(=O)c2ccco2)c(O)c1	n	x	47	n	n	n	n
CC(=O)c1cccc(-c2ccc3c(=O)[nH]c(Nc4ccccc4)cc3c2)c1	n	31.1	84.7	n	n	n	n
C#CCOCCOCCOCCNc1nc(N2CCN(C(=O)[C@H]([C@@H](C)CC)n3cc([C@@H](N)Cc4ccc(O)cc4)nn3)CC2)nc(N2CCN(C(=O)[C@H](Cc3cc4ccccc4[nH]3)n3cc([C@@H](N)CC(C)C)nn3)CC2)n1	x	x	64	x	n	n	n
COc1ccccc1/C=C/C=C1N=C(/C=C/c2ccc(Cl)cc2)OC/1=O	n	n	60	n	n	n	n
Cc1cccc(N=C2C(=O)Nc3c(Cl)cccc32)c1	n	n	n	n	x	x	x
COc1ccc(C=NN2CCOCC2)cc1O	x	n	x	x	x	x	x
COc1ccc(-c2ccc3c(c2)S(=O)(=O)c2cccc(C(=O)NC4CCCC4)c2C3=O)cc1OC	n	n	78	n	n	n	n
COc1cc(/C=C2\SC(c3ccc(C)cc3)=NC2=O)cc(OC)c1O	n	n	46.8	n	40.7	n	n
C=CCn1c(CCC(=O)O)ccc1-c1ccc(OC)cc1	n	n	38	n	n	n	n
CSc1nc(Oc2ccccc2)c2sccc2n1	n	n	n	n	x	x	x
Cc1ccc(C(=O)CSc2cc(C)[nH]c(=O)n2)cc1	n	n	60	n	49	n	n
Cc1ccc(S(=O)(=O)NN=Cc2ccc(C(=O)O)cc2)cc1	x	n	x	x	x	x	x
CC(=NNC(=O)CNC(=O)c1ccccc1)c1ccc(C)cc1	x	n	x	x	x	x	x
O=C(C[C@H]1CC[C@@H]2[C@H](COC[C@@H](O)CN2C(=O)C2CC2)O1)NCc1ccccc1Cl	n	x	x	n	x	x	x
CCOc1ccccc1C1N=C(c2ccc(OC)cc2)CC(c2ccccc2O)N1 (stereo not drawn)	n	n	42	n	n	n	n
N#Cc1ccccc1C=NNc1nc(-c2ccccc2)c2cc(Br)ccc2n1	x	n	x	x	x	x	x
CCOc1ccc(S(=O)(=O)N(CC(=O)NN=Cc2ccc(-c3ccc([N+](=O)[O-])cc3)o2)c2ccccc2)cc1	x	n	x	x	x	x	x
COc1ccc(N2C(=O)c3ccc(NC(C)=O)cc3C2=O)cc1	n	n	41	n	n	n	n
CCOC(=O)/C(C#N)=C\N(C)C	n	n	n	n	x	x	x
Cc1cc(=O)n2[nH]c(-c3ccsc3-n3c(C)ccc3C)cc2n1	n	n	39	n	n	n	n
CCC1(c2ccc(F)cc2)NC(=O)N(CC(=O)Nc2ccc(-c3nc4ccc(C)cc4s3)cc2)C1=O (stereo not drawn)	n	n	47	n	n	n	n
COc1ccc(C(=O)NN=C(C)c2cccc(NC(=O)c3ccncc3)c2)cc1OC	x	n	x	x	x	x	x
O=C(Nc1nc(-c2ccco2)cs1)c1ccccc1	n	n	45.4	n	n	n	n
SMILES	PLC-beta3 inh	UCH37 DUB inh	Rpn11 inh	PLC-gamma1 inh	Rpn11 inh conf	MMP-2 counter	Thrombin inh
O=C(CC(=O)NN=Cc1ccc(C(=O)O)cc1)NCCc1ccccc1	x	n	x	x	x	x	x
COc1cc(NC(=O)CCn2c(=S)[nH]c3ccccc3c2=O)cc(OC)c1OC	n	x	64	n	103	n	n
O=C(O)C(Cc1ccccc1)N1C(=O)/C(=C/c2cccs2)SC1=S (stereo not drawn)	n	n	n	n	x	x	x
C=CCON=CC1=C(O)C(C(=O)OC)C(C)(C)CC1=O (stereo not drawn)	x	n	x	x	x	x	x
Cc1ccc(C=NNC(=O)c2cc(OCC(F)(F)F)ccc2OCC(F)(F)F)cc1	x	n	x	x	x	x	x
CCOc1ccc(C(=O)CCC(=O)N2CCN(c3ncccn3)CC2)cc1	n	n	42.9	n	43.0	n	n
CCN(CC)c1ccc(/C=N/N=C(c2ccccc2)c2ccccc2)c(O)c1	n	x	50	n	n	n	n
C/C(C=NNC(=O)c1c(Br)cnn1C)=C\c1ccccc1	x	n	x	x	x	x	x
Cc1cc(N)c(NC2=CC(=O)CC(C)(C)C2)cc1C	n	n	54	n	n	n	n
O=C1N/C(=N/NC(=O)c2cccc3ccccc23)S/C1=C\c1ccccc1OCc1ccccc1	n	n	45	n	n	n	n
O=[N+]([O-])c1ccc(/C=N/Nc2ccc3ccccc3c2)o1	n	x	41.2	n	n	n	n
COc1nc(Nc2nc3ccccc3c(=O)[nH]2)nc2ccc(C)cc12	n	n	43	14	n	n	n
Cc1cc(-c2ccccc2)nc(NN=Cc2ccccc2F)n1	x	n	x	x	x	x	x
CCn1c(CNc2ccc(F)cc2)nnc1SCC(=O)Nc1ccc(OC)cc1	n	n	n	n	x	x	x
Cn1c(=O)c2cc(NC(=O)Nc3cccnc3)ccc2n1Cc1ccc(Cl)cc1	n	x	46	n	n	n	n
O=c1c2cc(Br)ccc2nc2n1CCCCC2	x	n	n	x	x	x	x
Cc1ccc(C)c(OCC(=O)NNC(=O)c2ccc(NC(=O)C3CC3)cc2)c1	n	n	n	n	x	x	x
O=C1CSC(=S)N1N=Cc1c[nH]c2ccc(Br)cc12	n	x	61.1	n	n	n	n
O=C(NN=Cc1cccc(C(F)(F)F)c1)c1cc2c(s1)-c1ccccc1CC2	x	n	x	x	x	x	x
O=C(Nc1cccc(-c2nc3ccccc3o2)c1)c1ccc(N2C(=O)C3C4C=CC(C4)C3C2=O)cc1 (stereo not drawn)	n	n	n	n	x	x	x
COCc1c(C(=O)NN=Cc2c[nH]c3ccccc23)nnn1-c1nonc1N	x	n	x	x	x	x	x
CCOC(=O)c1cc2occc2n1Cc1c(F)cccc1Cl	n	n	42	n	n	n	n
C=CCNC(=O)CC(=O)NN=Cc1cccc(Br)c1	x	n	x	x	x	x	x
Cc1c(C(=O)NCc2cccnc2)oc2c1C(=O)CC(C)(C)C2	n	n	n	n	x	x	x
COc1cc(OC)cc(-c2nnc(Nc3nc4c(F)cccc4s3)o2)c1	n	n	114	n	76	n	n
CCOC(=O)c1cc(-c2ccccc2)sc1NC(=O)C(C)N1C(=O)NC(C)(c2ccc(Cl)cc2)C1=O (stereo not drawn)	n	n	120	n	n	n	n
Cc1ccc(OCC(=O)N2N=C(C(F)(F)F)CC2(O)C(C)(C)C)cc1C (stereo not drawn)	n	n	n	n	x	x	x
CC(=O)N1CCc2cc(N=NC3=C(O)CC(C)(C)CC3=O)ccc21	n	24	108	n	67	n	48
C=C(C)C(=O)O[C@H]1CC(C)=CC(=O)C=C(C)[C@H](O)[C@@H]2OC(=O)C(=C)[C@@H]21	x	n	x	x	x	x	x
Cc1ccccc1Sc1ccc(N)cn1	n	n	60	n	n	n	n
